{"data": "Assay results gathered from unrelated publications", "Prostate-specific antigen": "Prostate-specific antigen (Homo sapiens, UniProt P07288)", "SIGMAR1": "Sigma non-opioid intracellular receptor 1 (SIGMAR1, Cavia porcellus, UniProt Q60492)", "CASP7": "Caspase-7 (CASP7, Homo sapiens, UniProt P55210)", "ADRA1D": "Alpha-1D adrenergic receptor (ADRA1D, Homo sapiens, UniProt P25100)", "TMEM97": "Sigma intracellular receptor 2 (TMEM97, Homo sapiens, UniProt Q5BJF2)", "lecB": "Fucose-binding lectin PA-IIL (lecB, Pseudomonas aeruginosa, UniProt Q9HYN5)", "ADRA2B": "Alpha-2B adrenergic receptor (ADRA2B, Homo sapiens, UniProt P18089)", "note": "Protocols differ between the studies behind these lines."}
{"Compound": "CCCC[C@H](NC(=O)[C@H](CCC(N)=O)NC(=O)[C@H](CO)NC(=O)[C@H](C)NC(=O)CCCCCN)C(=O)N[C@@H](Cc1ccccc1)B(O)O", "target": "Prostate-specific antigen", "test": "enzyme activity, inhibitor, fluorescence", "conditions": "pH 7.8", "Ki [µM]": 0.31}
{"Compound": "CN(Cc1ccc(NC(=O)C2=Cc3cc(-c4ccc(OCCCCCF)cc4)ccc3CCC2)cc1)C1CCOCC1", "target": "SIGMAR1", "test": "ligand displacement, radioligand", "Ki [µM]": 0.32}
{"Compound": "O=c1c(O)c(-c2ccc(O)c(O)c2)oc2cc(O)cc(O)c12", "target": "CASP7", "test": "enzyme activity, inhibitor, fluorescence", "Ki [µM]": "> 300"}
{"Compound": "O=C1c2ccccc2CCCN1CCCCN1CCN(c2ccccn2)CC1", "target": "ADRA1D", "test": "ligand displacement, radioligand", "Ki [µM]": 0.98}
{"Compound": "Cc1cc(Oc2nccc3c2ccn3C)ccc1-c1c(C)c(=O)[nH]c(=O)n1C", "target": "Muscarinic acetylcholine receptor M3 (CHRM3, Homo sapiens, UniProt P20309)", "test": "ligand displacement, radioligand", "Ki [µM]": 4.2}
{"Compound": "CCCC[C@H](NC(=O)[C@H](CCC(N)=O)NC(=O)[C@H](CO)NC(=O)CCCCCN)C(=O)N[C@@H](CCCBr)B(O)O", "target": "Prostate-specific antigen", "test": "enzyme activity, inhibitor, fluorescence", "conditions": "pH 7.8", "Ki [µM]": 0.302}
{"Compound": "CN(Cc1ccc(NC(=O)C2=Cc3cc(-c4ccc(OCCCF)cc4)ccc3CCC2)cc1)C1CCOCC1", "target": "SIGMAR1", "test": "ligand displacement, radioligand", "Ki [µM]": 1}
{"Compound": "COc1ccc(CO[C@H]2CCCN(Cc3cccc(C)c3)C2)cc1F", "target": "TMEM97", "test": "ligand displacement, radioligand", "conditions": "cell membranes", "Ki [µM]": 0.04}
{"Compound": "O=C(c1ccccc1)c1ccc(CNCCCN2C(=O)c3ccccc3C2=O)cc1", "target": "TMEM97", "test": "ligand displacement, radioligand", "conditions": "cell membranes", "Ki [µM]": "> 10"}
{"Compound": "CCCC[C@H](NC(=O)[C@H](CCC(N)=O)NC(=O)[C@H](CO)NC(=O)C[C@@H](Cc1ccc2ccccc2c1)NC(=O)CCCCCN)C(=O)N[C@@H](CCCBr)B(O)O", "target": "Prostate-specific antigen", "test": "enzyme activity, inhibitor, fluorescence", "conditions": "pH 7.8", "Ki [µM]": 0.102}
{"Compound": "C[C@@H]1O[C@H](CNS(=O)(=O)c2ccc(CCn3cc(CCN4CCN(c5cc6c(cc5F)c(=O)c(C(=O)O)cn6C5CC5)CC4)nn3)s2)[C@@H](O)[C@H](O)[C@@H]1O", "target": "lecB", "test": "ligand displacement, FP", "Ki [µM]": 0.89}
{"Compound": "O=C(NCCN1CCCCC1)c1ccc(O)c(Br)c1", "target": "SIGMAR1", "test": "ligand displacement, radioligand", "conditions": "cell membranes", "Ki [µM]": "> 10"}
{"Compound": "C#CCN(CCCN1CCN(C2CCCCC2)CC1)c1ccc(C(=O)c2ccccc2)cc1", "target": "TMEM97", "test": "ligand displacement, radioligand", "conditions": "cell membranes", "Ki [µM]": 0.0777}
{"Compound": "CCCC[C@H](NC(=O)[C@H](CCC(N)=O)NC(=O)[C@H](CO)NC(=O)[C@H](C)NC(=O)CCCCCN)C(=O)N[C@@H](CCCBr)B(O)O", "target": "Prostate-specific antigen", "test": "enzyme activity, inhibitor, fluorescence", "conditions": "pH 7.8", "Ki [µM]": 0.0521}
{"Compound": "O=C(NCCN1CCCCC1)c1ccc(OCCF)c(Br)c1", "target": "SIGMAR1", "test": "ligand displacement, radioligand", "conditions": "cell membranes", "Ki [µM]": 0.0361}
{"Compound": "O=C1c2ccccc2CCN1CCCCN1CCN(c2cccc(Cl)c2Cl)CC1", "target": "ADRA1D", "test": "ligand displacement, radioligand", "Ki [µM]": 0.0784}
{"Compound": "O=C(NCCN1CCCCC1)c1ccc(OCCCF)c(Br)c1", "target": "SIGMAR1", "test": "ligand displacement, radioligand", "conditions": "cell membranes", "Ki [µM]": 0.0233}
{"Compound": "CCCCN1CCC(COC(=O)c2ccc(N)c(OCF)c2)CC1", "target": "ADRA2B", "test": "cell-free assay, radioligand", "Ki [µM]": "> 10"}
{"Compound": "CCCNc1nc2ccccc2n1Cc1ccc(Cl)cc1", "target": "ADRA2B", "test": "ligand displacement, radioligand", "Ki [µM]": 0.677}
{"Compound": "CCCn1nc(C(=O)N2CCCCC2)c2c1CCC(NCCCNC)C2 (stereo not drawn)", "target": "TMEM97", "test": "ligand displacement, radioligand", "Ki [µM]": 1.99}
{"Compound": "CCCC[C@H](NC(=O)[C@H](CCC(N)=O)NC(=O)[C@H](CO)NC(=O)[C@H](Cc1ccccc1)NC(=O)CCCCCN)C(=O)N[C@@H](Cc1ccccc1)B(O)O", "target": "Prostate-specific antigen", "test": "enzyme activity, inhibitor, fluorescence", "conditions": "pH 7.8", "Ki [µM]": 0.0615}
{"Compound": "O=C(CN(CCCCI)CCCN1CCN(C2CCCCC2)CC1)Nc1ccc(C(=O)c2ccccc2)cc1", "target": "TMEM97", "test": "ligand displacement, radioligand", "conditions": "cell membranes", "Ki [µM]": 0.045}
{"Compound": "CCCn1nc(C(=O)N2CCCCC2)c2c1CCC(Nc1ccc(N3CCCCC3)cc1)C2 (stereo not drawn)", "target": "TMEM97", "test": "ligand displacement, radioligand", "Ki [µM]": 0.787}
{"Compound": "O=c1cc(-c2ccc(O)c(O)c2)oc2cc(O)cc(O)c12", "target": "CASP7", "test": "enzyme activity, inhibitor, fluorescence", "Ki [µM]": 130}
{"Compound": "CNC(=O)[C@@]12C[C@@H]1[C@@H](n1cnc3c(NC)nc(C#Cc4ccccc4)nc31)[C@H](O)[C@@H]2O", "target": "SIGMAR1", "test": "ligand displacement, radioligand", "Ki [µM]": 7.11}
{"Compound": "CCCC[C@H](NC(=O)[C@H](CCC(N)=O)NC(=O)[C@H](CO)NC(=O)[C@H](Cc1ccccc1)NC(=O)CCCCCN)C(=O)N[C@@H](CCCBr)B(O)O", "target": "Prostate-specific antigen", "test": "enzyme activity, inhibitor, fluorescence", "conditions": "pH 7.8", "Ki [µM]": 0.0723}
{"Compound": "COc1cc2c(cc1OC)CN(CCCNC(=O)c1ccc(C(=O)c3ccc([N+](=O)[O-])cc3)cc1)CC2", "target": "TMEM97", "test": "ligand displacement, radioligand", "conditions": "cell membranes", "Ki [µM]": 1.2}
{"Compound": "CCCC[C@H](NC(=O)[C@H](CCCCN)NC(=O)[C@H](CO)NC(=O)[C@H](CO)NC(=O)OCc1ccccc1)C(=O)N[C@@H](Cc1ccccc1)B(O)O", "target": "Prostate-specific antigen", "test": "enzyme activity, inhibitor, fluorescence", "conditions": "pH 7.8", "Ki [µM]": 0.165}
{"Compound": "C[C@@H]1O[C@H](CNS(=O)(=O)c2ccc(CCN=[N+]=[N-])s2)[C@@H](O)[C@H](O)[C@@H]1O", "target": "lecB", "test": "ligand displacement, FP", "Ki [µM]": 1.52}
{"Compound": "CCOC(=O)[C@@]12C[C@@H]1[C@@H](n1cnc3c(NC)nc(C#Cc4ccc(Cl)s4)cc31)[C@H](O)[C@@H]2O", "target": "SIGMAR1", "test": "ligand displacement, radioligand", "Ki [µM]": 1.04}
